Series [1] concerns the target T1, Protein cereblon/AKT (Homo sapiens) (UniProt P31751+Q9Y243+P31749+Q96SW2). Nature of the series: Protac activity at CRBN/AKT in human PC-3 cells assessed as reduction in phosphorylated AKT level at 1 uM after 24 hrs by Western blot analysis. The class given is cell-based. The procedure, abridged: (§1)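 PC3 cells were exposed to compound at 1 μM for 24 h, with GSK690693 as reference inhibitor. Lysates were immunoblotted for total AKT, P-AKT S473, P-PRAS40 T246 and P-S6 S240/244, with β-actin as loading control. Detection was by HRP chemiluminescence on film.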
(In western blotting, separated proteins are transferred to a membrane and probed.)

Series [2] has as its target T1, Protein cereblon/AKT (Homo sapiens). Put plainly: Protac activity at CRBN/AKT in human PC-3 cells assessed as reduction in total AKT level at 1 uM after 24 hrs by Western blot analysis. The class given is cell-based. In outline:
as §1

Series [3] has as its target T2, von Hippel-Lindau disease tumor suppressor/AKT (Homo sapiens) (UniProt P31751+Q9Y243+P31749+P40337). Put plainly: Protac activity at VHL/AKT in human PC-3 cells assessed as reduction in phosphorylated AKT level at 1 uM after 24 hrs by Western blot analysis. The class given is cell-based. In outline:
as §1

The target of series [4] is T2, von Hippel-Lindau disease tumor suppressor/AKT (Homo sapiens). Nature of the series: Protac activity at VHL/AKT in human PC-3 cells assessed as reduction in total AKT level at 1 uM after 24 hrs by Western blot analysis. The class given is cell-based. The procedure, abridged: as §1
For series [5], the target named is T1, Protein cereblon/AKT (Homo sapiens). Nature of the series: Protac activity at CRBN/AKT in human BT-474 cells assessed as reduction in PRAS40 phosphorylation at 1 uM after 24 hrs by Western blot analysis. The class given is cell-based. The procedure, abridged: (§2)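 BT474 cells were treated 24 h with compound and lysed in IP lysis buffer (Tris pH 7.5, Triton X-100, phosphatase and protease inhibitors). Lysates were normalised by BCA and run on 4–12% Bis–Tris gels with PVDF wet transfer. Blots were probed for total AKT, P-AKT S473, P-PRAS40 T246 and P-S6 S240/244, with β-actin loading control and HRP chemiluminescence.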

Series [6] concerns the target T2, von Hippel-Lindau disease tumor suppressor/AKT (Homo sapiens). Put plainly: Protac activity at VHL/AKT in human PC-3 cells assessed as reduction in S6 phosphorylation at 1 uM after 24 hrs by Western blot analysis. Type of series: cell-based. The procedure, abridged: as §1
For series [7] the target is unchanged. Put plainly: Protac activity at VHL/AKT in human PC-3 cells assessed as reduction in PRAS40 phosphorylation at 1 uM after 24 hrs by Western blot analysis. The class given is cell-based. In outline: as §1
The target is the same in series [8]. Nature of the series: Protac activity at VHL/AKT in human BT-474 cells assessed as reduction in total AKT level after 24 hrs by Western blot analysis. The class given is cell-based. The settings on record: dose 1-10 µM. In outline: as §2
For series [9], the system named is MDA-MB-468. Put plainly: Induction of apoptosis in human MDA-MB-468 cells at 2.5 uM measured upto 120 hrs by IncuCyte live-cell automated imaging analysis. Type of series: functional. In outline: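 MDA-MB-468 cells (1–3 × 10³/well, triplicate wells) grown with compound in DMEM/10% FBS at 37 °C, 5% CO₂. DRAQ7 at 1.5 μM was added to the medium, and apoptotic red-fluorescent counts were imaged on an IncuCyte over 5 days.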

For series [10], the system named is BT-474. Put plainly: Inhibition of colony formation in human BT-474 cells at 0.1 to 10 uM after 14 days by crystal violet staining based assay. Type of series: functional, cell-based. As to conditions: dose 0.1-10 µM, time 14.0 day. In outline: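 BT474 cells were cultured 14 days with compound, and medium plus compound was replenished every 2 days. Viable cells were stained with 0.5% crystal violet and quantified.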

In series [11] the test system is PC-3. Nature of the series: Antiproliferative activity against human PC-3 cells assessed as growth inhibition incubated for 5 days by IncuCyte live-cell imaging analysis. The settings on record: PC-3, 120 h, time 5 day. Type of series: functional.
Series [12] relates to Mus musculus. Put plainly: Toxicity in Swiss albino mouse assessed as tolerability at 50 mg/kg, ip measured upto 8 hrs by LC-MS/MS method. Type of series: organism-based. As to conditions: in vivo.
For series [13], the system named is MDA-MB-468. Put plainly: Antiproliferative activity against human MDA-MB-468 cells assessed as growth inhibition incubated for 5 days by IncuCyte live-cell imaging analysis. The class given is functional. The settings on record: MDA-MB-468, 120 h, time 5 day.
Series [14] has as its system BT-474. Nature of the series: Antiproliferative activity against human BT-474 cells assessed as growth inhibition incubated for 5 days by IncuCyte live-cell imaging analysis. Type of series: functional. The settings on record: BT-474, 120 h, time 5 day.
The conditions of series [15]: mouse, in vivo, ip, 50 mg/kg, 2 h.
The nature of series [16]: in vivo. As to conditions: Swiss albino, mouse, ip, 50 mg/kg.
Series [17] is described as follows: in vivo. As to conditions: Swiss albino, mouse, ip, 50 mg/kg. The source holds these as a separate data set.
For series [18], the target named is T2, von Hippel-Lindau disease tumor suppressor/AKT (Homo sapiens). Put plainly: Protac activity at VHL/AKT in human BT-474 cells assessed as reduction in total AKT level at 5 to 10 uM after 24 hrs by Western blot analysis. Type of series: cell-based. As to conditions: dose 5-10 µM. In outline:
as §2

Series [19] has the same target. Nature of the series: Protac activity at VHL/AKT in human BT-474 cells assessed as reduction in phosphorylated AKT level at 5 to 10 uM after 24 hrs by Western blot analysis. Type of series: cell-based. As to conditions: dose 5-10 µM. The procedure, abridged: as §2
Series [20] deals with T1, Protein cereblon/AKT (Homo sapiens). Put plainly: Protac activity at CRBN/AKT in human PC-3 cells assessed as reduction in S6 phosphorylation at 1 uM after 24 hrs by Western blot analysis. Type of series: cell-based. The procedure, abridged: as §1
Series [21] has the same target. Nature of the series: Protac activity at CRBN/AKT in human PC-3 cells assessed as reduction in PRAS40 phosphorylation at 1 uM after 24 hrs by Western blot analysis. Type of series: cell-based. In outline:
as §1

Calls of active or inactive are those of the source. The calls are words filed in the database; no cut-off is given here.

With `CCn1c(-c2nonc2N)nc2c(C#CC(C)(C)O)ncc(OCCCNCCCC(=O)NCCOCCOCCOCCOCCOCCNc3cccc4c3C(=O)N(C3CCC(=O)NC3=O)C4=O)c21` (stereo unspecified), the outcome in series [1] and in [2] was Active.
For `CCn1c(-c2nonc2N)nc2c(C#CC(C)(C)O)ncc(OCCCNCCCC(=O)NCCOCCOCCOCCC(=O)N[C@H](C(=O)N3C[C@H](O)C[C@H]3C(=O)NCc3ccc(-c4scnc4C)cc3)C(C)(C)C)c21`, the outcome in series [3] and in series [4] was inactive.
With `CCn1c(-c2nonc2N)nc2c(C#CC(C)(C)O)ncc(OCCCNCCCC(=O)NCCOCCOCCOCCOCCNc3cccc4c3C(=O)N(C3CCC(=O)NC3=O)C4=O)c21` (stereo unspecified), the result in [1] and in series [2] was Active.
As for `CCn1c(-c2nonc2N)nc2c(C#CC(C)(C)O)ncc(OCCCNCCCC(=O)NCCOCCNc3cccc4c3C(=O)N(C3CCC(=O)NC3=O)C4=O)c21` (stereo unspecified), the outcome in series [1] and in [2] was Active.
Turning to `CCn1c(-c2nonc2N)nc2c(C#CC(C)(C)O)ncc(OCCCNCCCC(=O)NCCOCCOCCOCCNc3cccc4c3C(=O)N(C3CCC(=O)NC3=O)C4=O)c21` (stereo unspecified), the outcome in [1] and in [2] was Active.
Take `C[C@@H]1C[C@@H](O)c2ncnc(N3CCN(C(=O)[C@H](CNCCNC(=O)CCCCCCCCNc4cccc5c4C(=O)N(C4CCC(=O)NC4=O)C5=O)c4ccc(Cl)cc4)CC3)c21` (stereo partly specified): the result in series [5] was Active.
In the case of `CCn1c(-c2nonc2N)nc2c(C#CC(C)(C)O)ncc(OCCCNCCCC(=O)NCCOCCOCCOCC(=O)N[C@H](C(=O)N3C[C@H](O)C[C@H]3C(=O)NCc3ccc(-c4scnc4C)cc3)C(C)(C)C)c21`, the result in series [3] and in series [4] was inactive.
Regarding `CCn1c(-c2nonc2N)nc2c(C#CC(C)(C)O)ncc(OCCCNCCCC(=O)NCCOCCOCCNc3cccc4c3C(=O)N(C3CCC(=O)NC3=O)C4=O)c21` (stereo unspecified), the outcome in series [1] and in series [2] was Active.
As to `CCn1c(-c2nonc2N)nc2c(C#CC(C)(C)O)ncc(OCCCNCCCC(=O)NCCOCCOCC(=O)N[C@H](C(=O)N3C[C@H](O)C[C@H]3C(=O)NCc3ccc(-c4scnc4C)cc3)C(C)(C)C)c21`, the result in series [3] and in series [4] was inactive.
With `CCn1c(-c2nonc2N)nc2c(C#CC(C)(C)O)ncc(OCCCNCCCC(=O)NCCCCCCCCCCC(=O)N[C@H](C(=O)N3C[C@H](O)C[C@H]3C(=O)NCc3ccc(-c4scnc4C)cc3)C(C)(C)C)c21`, the outcome in [3], in series [6] and in [4] was Active. Moreover, the result in [7] was inactive.
For the compound `Cc1ncsc1-c1ccc(CNC(=O)[C@@H]2C[C@@H](O)CN2C(=O)[C@@H](NC(=O)CCCCNC(=O)CCNC[C@@H](C(=O)N2CCN(c3ncnc4c3[C@H](C)C[C@H]4O)CC2)c2ccc(Cl)cc2)C(C)(C)C)cc1`, the Activity result in series [8] was “Dose-dependent effect”.
On to `C[C@@H]1C[C@@H](O)c2ncnc(N3CCN(C(=O)[C@H](CNCCC(=O)NCCCCCCCCNc4cccc5c4C(=O)N(C4CCC(=O)NC4=O)C5=O)c4ccc(Cl)cc4)CC3)c21` (stereo partly specified), for which the Activity in [9] is less than 3%; in [12], “Non-Toxic”. Besides, in [10], the inhibition entry is “Active”. Moreover, the GI50 in series [11] turned out to be 7.4 µM; in series [13], 5.7 µM; in series [14], 0.7 µM. In series [15], this compound returned a Cmax of 1400 nM.
On to `CC(C)NC[C@@H](C(=O)N1CCN(c2ncnc3c2[C@H](C)C[C@H]3O)CC1)c1ccc(Cl)cc1` [IPATASERTIB], for which the GI50 was found to be 7.6 µM in series [11] and 3.7 µM in [13].
With `Cc1ncsc1-c1ccc([C@H](C)NC(=O)[C@@H]2C[C@@H](O)CN2C(=O)[C@@H](NC(=O)CCCCCCCCCCC(=O)NCCNC[C@@H](C(=O)N2CCN(c3ncnc4c3[C@H](C)C[C@H]4O)CC2)c2ccc(Cl)cc2)C(C)(C)C)cc1`, the Activity in series [9] is less than 3%; in series [12] it was “Non-Toxic”. The same compound registered a Cmax at 2 h in [16] of 3500 nM. In addition, the results for the GI50 in [11], in series [13] and in series [14] were 9.2 µM, 3.8 µM and 1.3 µM, respectively. The same compound came in with a Cmax at 8 h in series [17] of 3000 nM.
Turning to `CCn1c(-c2nonc2N)nc2c(C#CC(C)(C)O)ncc(OCCCNCCCC(=O)NCCOCCOCCOCCOCCOCCC(=O)N[C@H](C(=O)N3C[C@H](O)C[C@H]3C(=O)NCc3ccc(-c4scnc4C)cc3)C(C)(C)C)c21`, the result in [3] and in series [4] was inactive.
Turning to `Cc1ncsc1-c1ccc(CNC(=O)[C@@H]2C[C@@H](O)CN2C(=O)[C@@H](NC(=O)COCCNC(=O)CCNC[C@@H](C(=O)N2CCN(c3ncnc4c3[C@H](C)C[C@H]4O)CC2)c2ccc(Cl)cc2)C(C)(C)C)cc1`, the outcome in series [18] and in [19] was Active.
In the case of `CCn1c(-c2nonc2N)nc2c(C#CC(C)(C)O)ncc(OCCCNCCCC(=O)NCCCCCCCCNc3cccc4c3C(=O)N(C3CCC(=O)NC3=O)C4=O)c21` (stereo unspecified), the outcome in series [20], in series [1] and in series [2] was Active. Also, in series [21], the outcome was inactive.
With `CCn1c(-c2nonc2N)nc2c(C#CC(C)(C)O)ncc(OCCCNCCCC(=O)NCCOCCC(=O)N[C@H](C(=O)N3C[C@H](O)C[C@H]3C(=O)NCc3ccc(-c4scnc4C)cc3)C(C)(C)C)c21`, the result in [3] and in series [4] was inactive.
In the case of `CCn1c(-c2nonc2N)nc2c(C#CC(C)(C)O)ncc(OCCCNCCCC(=O)NCCOCCOCCOCCOCCC(=O)N[C@H](C(=O)N3C[C@H](O)C[C@H]3C(=O)NCc3ccc(-c4scnc4C)cc3)C(C)(C)C)c21`, the outcome in series [3] and in [4] was inactive.
For `CCn1c(-c2nonc2N)nc2c(C#CC(C)(C)O)ncc(OCCCNCCCC(=O)NCCOCC(=O)N[C@H](C(=O)N3C[C@H](O)C[C@H]3C(=O)NCc3ccc(-c4scnc4C)cc3)C(C)(C)C)c21`, the outcome in series [3] and in series [4] was inactive.
For the compound `C[C@@H]1C[C@@H](O)c2ncnc(N3CCN(C(=O)[C@H](CNCCC(=O)NCCCCCCCCNc4cccc5c4C(=O)N(C4CCC(=O)N(C)C4=O)C5=O)c4ccc(Cl)cc4)CC3)c21` (stereo partly specified), the GI50 in [14] amounted to 3.3 µM.
Consider `CCn1c(-c2nonc2N)nc2c(C#CC(C)(C)O)ncc(OCCCNCCCC(=O)NCCOCCOCCC(=O)N[C@H](C(=O)N3C[C@H](O)C[C@H]3C(=O)NCc3ccc(-c4scnc4C)cc3)C(C)(C)C)c21`, for which the outcome in series [3] and in [4] was inactive.
`Cc1ncsc1-c1ccc([C@H](C)NC(=O)[C@H]2C[C@H](O)CN2C(=O)[C@@H](NC(=O)CCCCCCCCCCC(=O)NCCNC[C@@H](C(=O)N2CCN(c3ncnc4c3[C@H](C)C[C@H]4O)CC2)c2ccc(Cl)cc2)C(C)(C)C)cc1`: in [14], the GI50 was found to be 3.1 µM.

In general, GI50 refers to the concentration giving 50% growth inhibition. As a reminder, the Cmax is the peak of the concentration-time curve.
